Laboratory results as given in ChEMBL document CHEMBL2380225, “Chalcones, inhibitors for topoisomerase I and cathepsin B and L, as potential anti-cancer agents” (Bioorg Med Chem Lett, 2013).

What was measured:
SNU-638 = assay: Cytotoxicity against human SNU638 cells by MTT assay; format: functional, cell-based
How it was run: (§1)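 MTT viability assay on T47D (breast ductal carcinoma) and SNU638 (gastric cancer) human cell lines. IC50 reported as mean ± SD of three separate experiments, each run in triplicate.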

T47D = assay: Cytotoxicity against human T47D cells by MTT assay; format: functional, cell-based; how it was run: as §1
Cathepsin B = Cathepsin B (Homo sapiens, UniProt P07858); assay: Inhibition of cathepsin B (unknown origin) using RR-AMC as substrate after 30 mins by fluorescence assay
[1] = target: T1, DNA topoisomerase 1 (Homo sapiens) (UniProt P11387); assay: Inhibition of human topoisomerase 1 at 20 uM relative to control
T1 sequence (whole entry): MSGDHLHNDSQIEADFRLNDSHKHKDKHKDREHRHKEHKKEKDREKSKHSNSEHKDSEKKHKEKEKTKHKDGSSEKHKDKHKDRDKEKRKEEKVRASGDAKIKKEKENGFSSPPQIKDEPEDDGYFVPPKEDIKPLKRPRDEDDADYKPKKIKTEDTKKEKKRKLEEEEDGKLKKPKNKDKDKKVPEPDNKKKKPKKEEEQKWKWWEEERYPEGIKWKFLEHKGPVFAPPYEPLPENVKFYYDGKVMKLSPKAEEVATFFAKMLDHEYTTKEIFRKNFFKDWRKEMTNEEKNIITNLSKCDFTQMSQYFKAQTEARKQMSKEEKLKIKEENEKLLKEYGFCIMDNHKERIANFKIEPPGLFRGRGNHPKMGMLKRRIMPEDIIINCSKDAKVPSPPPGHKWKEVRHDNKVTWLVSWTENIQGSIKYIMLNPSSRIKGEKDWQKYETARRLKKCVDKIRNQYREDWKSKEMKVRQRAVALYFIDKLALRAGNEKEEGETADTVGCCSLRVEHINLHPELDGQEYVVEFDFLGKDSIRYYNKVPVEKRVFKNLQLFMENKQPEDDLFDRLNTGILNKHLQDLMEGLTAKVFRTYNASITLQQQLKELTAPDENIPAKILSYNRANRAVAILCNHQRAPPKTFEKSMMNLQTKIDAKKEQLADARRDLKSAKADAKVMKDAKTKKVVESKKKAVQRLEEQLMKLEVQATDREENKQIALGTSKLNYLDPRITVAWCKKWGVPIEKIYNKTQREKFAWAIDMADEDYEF
How it was run: (§2)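 Supercoiled DNA relaxation assay with human topoisomerase I or II (Topogen). Compounds were tested at final 100 and 20 μM. Percent inhibition was derived from the inhibition ratio by image analysis and expressed as the mean of triplicate experiments.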

[2] = target: DNA topoisomerase 2-alpha (Homo sapiens) (UniProt P11388); assay: Inhibition of human topoisomerase 2 at 20 uM relative to control; how it was run: as §2
Procathepsin L = Procathepsin L (Homo sapiens, UniProt P07711); assay: Inhibition of cathepsin L (unknown origin) using Z-FR-AMC as substrate after 30 mins by fluorescence assay
How it was run: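 Calbiochem cathepsin L (4 nM) was reductively pre-activated for 30 min at 37 °C in 0.1 M NaOAc-HCl, 1 mM EDTA, 0.1% β-mercaptoethanol, pH 5.5. Reaction started with compound plus 20 μM Z-FR-AMC and ran 30 min at room temperature. Fluorescence read at 360 nm excitation / 450 nm emission. IC50 is the mean ± SD of triplicate runs.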

[3] = target: T1, DNA topoisomerase 1 (Homo sapiens); assay: Inhibition of human topoisomerase 1 at 100 uM relative to control; how it was run: as §2
[4] = target: DNA topoisomerase 2-alpha (Homo sapiens) (UniProt P11388); assay: Inhibition of human topoisomerase 2 at 100 uM relative to control; how it was run: as §2

DNA topoisomerase 2-alpha (Homo sapiens), sequence (P11388 whole entry): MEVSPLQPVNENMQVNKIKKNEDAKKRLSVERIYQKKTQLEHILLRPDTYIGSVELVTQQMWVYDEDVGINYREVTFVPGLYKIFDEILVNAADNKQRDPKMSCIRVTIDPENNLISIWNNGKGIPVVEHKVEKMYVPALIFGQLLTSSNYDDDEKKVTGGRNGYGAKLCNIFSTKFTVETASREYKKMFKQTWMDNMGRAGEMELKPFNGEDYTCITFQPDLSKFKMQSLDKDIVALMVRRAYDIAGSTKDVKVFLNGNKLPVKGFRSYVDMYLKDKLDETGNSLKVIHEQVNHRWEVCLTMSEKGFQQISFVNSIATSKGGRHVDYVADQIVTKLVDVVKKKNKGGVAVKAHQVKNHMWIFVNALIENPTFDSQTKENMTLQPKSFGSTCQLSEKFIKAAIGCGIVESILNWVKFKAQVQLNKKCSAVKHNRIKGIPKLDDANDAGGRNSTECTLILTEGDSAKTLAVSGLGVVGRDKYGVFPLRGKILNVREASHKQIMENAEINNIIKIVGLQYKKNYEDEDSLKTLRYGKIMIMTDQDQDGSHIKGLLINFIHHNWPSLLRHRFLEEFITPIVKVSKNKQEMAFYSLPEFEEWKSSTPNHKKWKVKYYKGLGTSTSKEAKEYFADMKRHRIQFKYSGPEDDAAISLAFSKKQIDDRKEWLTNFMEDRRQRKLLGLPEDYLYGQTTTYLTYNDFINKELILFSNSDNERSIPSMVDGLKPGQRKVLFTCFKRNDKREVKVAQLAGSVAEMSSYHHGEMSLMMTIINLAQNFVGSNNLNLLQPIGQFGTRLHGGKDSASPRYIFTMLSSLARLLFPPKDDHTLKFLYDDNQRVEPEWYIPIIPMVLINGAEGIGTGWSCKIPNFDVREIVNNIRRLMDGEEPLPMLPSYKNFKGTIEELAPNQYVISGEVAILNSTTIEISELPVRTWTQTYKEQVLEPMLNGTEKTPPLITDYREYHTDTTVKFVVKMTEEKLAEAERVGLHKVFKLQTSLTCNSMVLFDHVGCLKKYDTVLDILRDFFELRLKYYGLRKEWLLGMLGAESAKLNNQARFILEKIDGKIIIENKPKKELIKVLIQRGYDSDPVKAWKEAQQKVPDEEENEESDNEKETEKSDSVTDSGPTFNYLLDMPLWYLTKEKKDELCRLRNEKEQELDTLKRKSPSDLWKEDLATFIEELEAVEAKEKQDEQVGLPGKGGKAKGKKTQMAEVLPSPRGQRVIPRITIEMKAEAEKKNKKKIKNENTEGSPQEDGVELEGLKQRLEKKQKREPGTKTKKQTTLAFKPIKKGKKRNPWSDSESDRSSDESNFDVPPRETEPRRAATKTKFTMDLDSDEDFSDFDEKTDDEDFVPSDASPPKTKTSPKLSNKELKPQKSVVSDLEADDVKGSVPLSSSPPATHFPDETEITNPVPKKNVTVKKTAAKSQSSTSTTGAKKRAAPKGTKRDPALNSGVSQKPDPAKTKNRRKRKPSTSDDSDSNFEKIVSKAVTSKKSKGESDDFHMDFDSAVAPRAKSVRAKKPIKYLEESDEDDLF
Procathepsin L, sequence (P07711 whole entry): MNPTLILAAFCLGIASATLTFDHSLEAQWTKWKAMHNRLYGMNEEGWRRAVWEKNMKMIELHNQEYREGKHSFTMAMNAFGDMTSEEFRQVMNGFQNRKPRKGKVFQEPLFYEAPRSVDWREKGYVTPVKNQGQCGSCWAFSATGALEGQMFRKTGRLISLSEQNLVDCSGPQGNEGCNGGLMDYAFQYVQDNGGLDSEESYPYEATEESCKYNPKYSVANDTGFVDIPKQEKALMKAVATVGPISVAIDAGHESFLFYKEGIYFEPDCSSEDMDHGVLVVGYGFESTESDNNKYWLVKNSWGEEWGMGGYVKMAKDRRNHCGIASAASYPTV

Row | SMILES | IC50 (SNU-638) [µM] | IC50 (T47D) [µM] | IC50 (Cathepsin B) [µM] | inhibition [1] [%] | inhibition [2] [%] | IC50 (Procathepsin L) [µM] | inhibition [3] [%] | inhibition [4] [%]
1 | O=C(/C=C/c1ccc(N2CCCC2)cc1)c1ccc(O)cc1 | 0.62 | 1.37 | 1.81 | 60 | 19.1 | 3.15 | 74.7 | 96.8
2 | O=C(/C=C/c1ccc(N2CCCC2)cc1)c1ccc([N+](=O)[O-])cc1 | > 25 | 21.3 | 29 | 77.6 | 15.3 | 9.42 | 91.1 | 96.1
3 | COc1ccc(/C=C/C(=O)c2ccc(O)cc2)cc1Br | – | – | > 100 | 6.6 | – | 29.8 | 24.8 | 1.2
4 | O=C(/C=C/c1ccc(N2CCCC2)cc1)c1ccc(F)cc1 | > 25 | > 25 | 54.3 | 73.1 | – | 56.5 | 90.6 | 0
5 | COc1cc([C@@H]2c3cc4c(cc3[C@@H](O[C@@H]3O[C@@H]5CO[C@@H](C)O[C@H]5[C@H](O)[C@H]3O)[C@H]3COC(=O)[C@H]23)OCO4)cc(OC)c1O [ETOPOSIDE] | 2.57 | 4.98 | – | – | – | – | – | –
6 | COc1ccc(/C=C/C(=O)c2ccc(F)cc2)cc1Br | > 25 | > 25 | > 100 | 20.1 | 0 | > 100 | 76.5 | 48.7
7 | O=C(/C=C/c1ccc(N2CCCC2)cc1)c1ccc(O)cc1O | 5.77 | 6.99 | 28.7 | 64.4 | – | 4.72 | 87.1 | 0
8 | COc1ccc(C(=O)/C=C/c2ccc(F)cc2)c(O)c1 | 18.4 | 21.9 | > 100 | 60 | – | 98.7 | 81.2 | 0
9 | COc1cc(O)ccc1/C=C/C(=O)c1ccc(N)cc1 | – | – | 76.5 | – | – | 32.9 | 0.8 | 0
10 | COc1cc(O)ccc1/C=C/C(=O)c1ccc(NC(C)=O)cc1 | 17.4 | 12.3 | 46.8 | 17.3 | – | 39.3 | 100 | 0
11 | COc1ccc(/C=C/C(=O)c2ccc(O)cc2O)cc1Br | 2.89 | 1.05 | > 100 | 8.2 | – | 67.5 | 73.2 | 2.4
12 | CC[C@@]1(O)C(=O)OCc2c1cc1n(c2=O)Cc2cc3ccccc3nc2-1 [CAMPTOTHECIN] | 0.28 | 0.07 | – | – | – | – | – | –
13 | COc1cc(O)ccc1/C=C/C(=O)c1ccc(O)cc1 [ECHINATIN] | 10.4 | 12.1 | 57.7 | 2.1 | – | 30.3 | 88.9 | 1.6
14 | O=C(/C=C/c1ccc(F)cc1)c1ccc(O)cc1O | 9.43 | 8.31 | > 100 | 56.7 | 12.6 | > 100 | 80.2 | 42.2
15 | COc1cc(O)ccc1C(=O)/C=C/c1ccc(F)cc1 | > 25 | > 25 | > 100 | 61.6 | – | 91.2 | 86.1 | 0
16 | COc1ccc(C(=O)/C=C/c2ccc(OC)c(Br)c2)c(O)c1 | – | – | > 100 | 3.8 | – | 45.3 | 5 | 1
17 | COc1cc(O)ccc1/C=C/C(=O)c1ccc(F)cc1 | 6.3 | 8.51 | 95.1 | 9.5 | – | 73.2 | 95.8 | 0.7
18 | O=C(/C=C/c1ccc(F)cc1)c1ccc(O)cc1 | 5.54 | 13.8 | > 100 | 18 | – | > 100 | 50.9 | 0
19 | COc1ccc(/C=C/C(=O)c2ccco2)cc1Br | 4.29 | 10.9 | > 100 | 8.8 | 0 | > 100 | 92 | 24.7
20 | COc1ccc(/C=C/C(=O)c2cccs2)cc1Br | 16.6 | 21.9 | > 100 | 2.1 | – | > 100 | 74.4 | 5.8
21 | COc1cccc2c1C(=O)c1c(O)c3c(c(O)c1C2=O)C[C@@](O)(C(=O)CO)C[C@@H]3O[C@H]1C[C@H](N)[C@H](O)[C@H](C)O1 [DOXORUBICIN] | 0.84 | 2.91 | – | – | – | – | – | –
